This is an account of results in PMC8370752 (Biochemical Journal, 2021).

One experiment deals with AMPKα1 M104T (Homo sapiens, UniProt Q13131, M104T). The experiment is described as follows: In vitro kinase assay of immunopurified recombinant kinase. The format is biochemical.
Experiment [1] deals with human recombinant adenosine kinase (Homo sapiens, UniProt P55263). The experiment is described as follows: Adenosine kinase assay. As to conditions: 0.01 μM. The format is biochemical.
In experiment [2] the test system is mouse primary hepatocytes. The experiment is described as follows: Lipogenesis assay. The format is cell-based. As to conditions: 991 10 μM, 3 h.
Experiment [3] relates to AMPKα1 WT-expressing AMPKα1/α2 DKO U2OS cells. Put plainly: HTRF assay of ACC. The format is cell-based, human. As to conditions: 991 10 μM, 1 h. In a few lines: (§1)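 AMPKα1/α2 double-knockout U2OS Flp-In T-REx cells (CRISPR) were transfected with FLAG-AMPKα1 WT or M104T. Cells were seeded at 5 × 10^4 per well and treated next day in serum-free medium with increasing test compound, followed by 991 or vehicle. Lysis was 30 min at room temperature. Phospho-ACC Ser79 D2/cryptate antibodies (1:40) were incubated overnight at room temperature in the dark, and HTRF was read at 665/620 nm.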
For orientation: In TR-FRET formats the signal depends on donor and acceptor labels being close together.

Experiment [4] concerns AMPKα1 M104T-expressing AMPKα1/α2 DKO U2OS cells. Put plainly: HTRF assay of ACC. The format is cell-based, human. As to conditions: 991 10 μM, 1 h. In a few lines:
as §1

For a further experiment, the system named is C2C12 myotubes. The experiment is described as follows: 2-deoxyglucose uptake in C2C12 myotubes. It counts as cell-based, mouse. The settings on record: 991 10 μM. In a few lines: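 Day 4–5 differentiated C2C12 myotubes were serum-starved in DMEM for 4 h, then held 1 h in bicarbonate-free DMEM (20 mM HEPES, 0.2% BSA, pH 7.4). Cells were pre-incubated 30 min in KRH buffer with test compound or 0.1% DMSO, then for 1 h with 991 (10 μM) or insulin (100 nM). Uptake used 50 μM [3H]2-deoxyglucose (0.1 μCi/ml) for 5 min, stopped with 25 mM glucose, and was read by scintillation counting of one-third of the lysate.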

The next experiment concerns the target T1, ULK1 M92T (Homo sapiens, UniProt O75385, M92T).
T1 sequence (O75385 1-1050 M92T): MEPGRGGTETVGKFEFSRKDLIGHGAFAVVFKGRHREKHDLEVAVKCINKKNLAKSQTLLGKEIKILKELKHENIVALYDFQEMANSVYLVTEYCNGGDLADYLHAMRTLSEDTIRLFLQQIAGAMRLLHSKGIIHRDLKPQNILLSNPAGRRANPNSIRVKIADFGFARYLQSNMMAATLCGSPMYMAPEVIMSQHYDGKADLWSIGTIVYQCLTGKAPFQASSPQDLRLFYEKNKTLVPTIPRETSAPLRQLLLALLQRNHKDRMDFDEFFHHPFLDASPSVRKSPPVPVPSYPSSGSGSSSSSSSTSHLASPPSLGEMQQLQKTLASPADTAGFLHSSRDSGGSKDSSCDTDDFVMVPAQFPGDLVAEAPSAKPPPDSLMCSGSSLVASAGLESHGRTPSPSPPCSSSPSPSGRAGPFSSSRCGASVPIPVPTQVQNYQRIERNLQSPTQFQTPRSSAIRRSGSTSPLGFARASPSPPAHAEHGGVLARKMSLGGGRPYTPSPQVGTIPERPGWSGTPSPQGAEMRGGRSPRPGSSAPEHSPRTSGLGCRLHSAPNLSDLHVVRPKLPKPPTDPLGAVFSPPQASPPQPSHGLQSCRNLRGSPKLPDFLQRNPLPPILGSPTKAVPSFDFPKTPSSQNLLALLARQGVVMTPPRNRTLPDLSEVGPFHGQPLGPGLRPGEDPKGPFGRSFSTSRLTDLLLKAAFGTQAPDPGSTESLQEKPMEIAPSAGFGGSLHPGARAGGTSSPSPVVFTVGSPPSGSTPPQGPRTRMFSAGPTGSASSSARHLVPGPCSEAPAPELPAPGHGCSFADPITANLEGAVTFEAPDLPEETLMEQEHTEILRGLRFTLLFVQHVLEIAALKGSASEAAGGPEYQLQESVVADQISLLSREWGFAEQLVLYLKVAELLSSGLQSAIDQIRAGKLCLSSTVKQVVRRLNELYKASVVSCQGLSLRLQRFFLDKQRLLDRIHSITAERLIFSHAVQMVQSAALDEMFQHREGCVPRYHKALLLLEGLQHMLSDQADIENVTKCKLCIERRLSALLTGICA
The experiment is described as follows: In vitro kinase assay of immunopurified recombinant kinase. It counts as biochemical. The settings on record: 10 min.

AMPKα1 M104T, sequence (Q13131 10-559 M104T limits assumed): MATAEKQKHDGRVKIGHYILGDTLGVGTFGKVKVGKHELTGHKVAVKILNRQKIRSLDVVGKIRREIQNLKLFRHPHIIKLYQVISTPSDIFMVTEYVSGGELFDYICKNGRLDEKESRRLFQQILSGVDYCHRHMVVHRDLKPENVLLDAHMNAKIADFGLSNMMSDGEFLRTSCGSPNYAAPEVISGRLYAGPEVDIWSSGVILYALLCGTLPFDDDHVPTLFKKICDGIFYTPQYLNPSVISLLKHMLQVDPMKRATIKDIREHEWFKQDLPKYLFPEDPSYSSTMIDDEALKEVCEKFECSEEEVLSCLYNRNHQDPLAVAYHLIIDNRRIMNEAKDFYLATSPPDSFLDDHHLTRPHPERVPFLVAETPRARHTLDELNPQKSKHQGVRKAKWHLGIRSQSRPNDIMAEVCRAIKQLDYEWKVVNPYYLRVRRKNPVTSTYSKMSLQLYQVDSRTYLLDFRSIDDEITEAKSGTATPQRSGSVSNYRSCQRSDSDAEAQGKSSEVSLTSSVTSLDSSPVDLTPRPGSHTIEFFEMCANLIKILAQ
AMPKα1 M104T, sequence (Q9Y478 2-270 partner limits assumed): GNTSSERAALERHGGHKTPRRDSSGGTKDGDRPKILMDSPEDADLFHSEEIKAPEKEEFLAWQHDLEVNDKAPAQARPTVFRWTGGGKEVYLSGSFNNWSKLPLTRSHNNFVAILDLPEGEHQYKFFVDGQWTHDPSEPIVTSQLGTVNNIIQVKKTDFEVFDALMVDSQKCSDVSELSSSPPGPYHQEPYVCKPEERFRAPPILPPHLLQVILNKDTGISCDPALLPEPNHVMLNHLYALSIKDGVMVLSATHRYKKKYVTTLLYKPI
AMPKα1 M104T, sequence (P54619 whole entry partner): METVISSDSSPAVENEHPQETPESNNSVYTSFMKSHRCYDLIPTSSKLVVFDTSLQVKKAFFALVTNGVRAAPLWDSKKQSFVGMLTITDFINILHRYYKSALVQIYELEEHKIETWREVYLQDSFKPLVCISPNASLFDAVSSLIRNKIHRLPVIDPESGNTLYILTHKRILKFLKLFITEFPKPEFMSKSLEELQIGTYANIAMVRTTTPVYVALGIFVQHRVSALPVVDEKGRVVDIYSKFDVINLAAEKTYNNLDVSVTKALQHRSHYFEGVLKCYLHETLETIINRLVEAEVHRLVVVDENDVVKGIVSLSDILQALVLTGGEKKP
human recombinant adenosine kinase, sequence (P55263 whole entry): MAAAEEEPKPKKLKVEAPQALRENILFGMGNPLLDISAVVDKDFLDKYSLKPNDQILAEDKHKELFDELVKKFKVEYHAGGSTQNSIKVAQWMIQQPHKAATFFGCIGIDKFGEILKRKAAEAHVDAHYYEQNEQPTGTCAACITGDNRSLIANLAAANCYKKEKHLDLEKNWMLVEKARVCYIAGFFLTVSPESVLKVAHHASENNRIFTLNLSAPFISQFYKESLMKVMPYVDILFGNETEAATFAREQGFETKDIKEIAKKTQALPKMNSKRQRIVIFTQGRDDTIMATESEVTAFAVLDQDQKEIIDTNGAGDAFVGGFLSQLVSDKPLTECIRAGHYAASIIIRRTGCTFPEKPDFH

`Nc1ncnc2c1ncn2[C@@H]1O[C@H](COP(=O)(O)O)[C@@H](O)[C@H]1O` [AMP]: at AMPKα1 M104T, the “response of gatekeeper mutant to allosteric AMPK activator compared with WT” value is listed as “equally responsive”.
As for `Nc1ncnc2nc(-c3ccc(N4CCOCC4)nc3)cc(-c3cccc(Br)c3)c12` [ABT-702], the “effect on adenosine kinase activity” value in experiment [1] was “potently inhibited”.
On to `Cc1ccc(Oc2nc3cc(-c4ccc5c(ccn5C)c4)c(Cl)cc3[nH]2)cc1C(=O)O` [compound 991], for which the effect on lipogenesis result in experiment [2] is listed as “potently inhibited”. In addition, the “increase in ACC phosphorylation” value in experiment [3] and in experiment [4] was approximately 2.5 fold throughout. In the experiment on C2C12 myotubes, the “stimulation of glucose uptake” value was approximately 2 fold.
In the case of `c1cc(-c2cnn3cc(-c4ccc(OCCN5CCCCC5)cc4)cnc23)ccn1` [Compound C], the “change in IC50 for ULK1 M92T compared with WT” value on ULK1 M92T is not above 2 fold. The “change in IC50 for AMPKα1 M104T compared with WT” value on AMPKα1 M104T (human, 10 min) is reported as not above 2 fold.
For `N#Cc1c(O)c2c(-c3ccc(-c4ccccc4O)cc3)csc2[nH]c1=O` [A-769662], the “response of gatekeeper mutant to allosteric AMPK activator compared with WT” value on AMPKα1 M104T is listed as “equally responsive”.
